SR-BI uptake up: activators of SR-BI mediated HDL lipid uptake; AID 504775; activation, % at 12.5 µM; 0.096% of 320,000 active; CHO ldlA[mSR-BI] cells, DiI-HDL uptake fluorescence, 3 h; 100 = double the neutral-control signal;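 active means mean replicate activation of at least 60% and every replicate at or above 60%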;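 further: 0% = median plate neutral-control signal and 100% = twice that signal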
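Test system: SR-BI-overexpressing, LDLR-lacking CHO cells; Medium: Ham's F12 with 0.5% BSA, HEPES 25 mM, pH 7.4; Schedule: 3 h, 37 °C; Technique: bottom-read fluorescence, 550/595 nm.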
dFosB activator: activators of mouse delta FosB homodimer | purified delta FosB, TAMRA-CDK5 oligo fluorescence polarization; percent of positive-control signal above neutral wells | 0.99% of 340,000 active | P13346 | activation, % at 25 µM;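 active means mean activation above about 17%, with every replicate also reaching it, limit read from the data, passing the limit was not always enough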
CDK5 p35 inh: inhibitors of human CDK5/p35 kinase | Q00535+Q15078 | Recombinant CDK5/p35, ADP-Glo luminescence, 60 min | inhibition, % at 10 µM | 0.01% of 330,000 active | AID 488839;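 active means highest replicate inhibition of at least 50% and at least 75% of replicates reaching 50%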;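 further: plate controls were DMSO neutral control for no effect and GW8510 at 10 µM for full effect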
Target sequence (Q00535 whole entry, looked up): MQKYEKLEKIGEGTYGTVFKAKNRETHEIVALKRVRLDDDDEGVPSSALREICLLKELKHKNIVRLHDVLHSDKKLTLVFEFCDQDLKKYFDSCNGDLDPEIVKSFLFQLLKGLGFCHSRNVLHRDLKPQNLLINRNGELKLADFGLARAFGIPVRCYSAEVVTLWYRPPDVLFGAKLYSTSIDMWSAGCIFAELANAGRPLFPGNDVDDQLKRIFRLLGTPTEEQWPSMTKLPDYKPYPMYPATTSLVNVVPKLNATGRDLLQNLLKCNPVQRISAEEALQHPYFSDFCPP
Target sequence (Q15078 whole entry, looked up): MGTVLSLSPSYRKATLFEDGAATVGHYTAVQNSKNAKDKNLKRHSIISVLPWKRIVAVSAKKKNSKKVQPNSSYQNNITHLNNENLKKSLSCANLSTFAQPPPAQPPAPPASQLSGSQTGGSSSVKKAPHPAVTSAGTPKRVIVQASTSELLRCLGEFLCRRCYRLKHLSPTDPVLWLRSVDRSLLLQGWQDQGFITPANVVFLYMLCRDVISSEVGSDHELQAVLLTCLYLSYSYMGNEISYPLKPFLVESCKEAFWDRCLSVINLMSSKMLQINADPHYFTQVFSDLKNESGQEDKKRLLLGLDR
NSD2 inh: NSD2 (human) methyltransferase inhibition. NSD2 peptide methylation, AlphaScreen, 120 min. inhibition, % at 12.5 µM. O96028. 0.54% of 310,000 active
SR-BI DiI inh: blocks mouse SR-BI lipid uptake from DiI-HDL; Q61009; ldlA[mSR-BI] CHO cells, DiI-HDL uptake fluorescence, 3 h; inhibition, % at 12.5 µM; 0.96% of 320,000 active; AID 488896;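 active means mean replicate inhibition of at least 70% and a set share of replicates each scoring 70 or more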;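 further: 0% = median of neutral control wells and 100% = median of positive control wells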
DYRK1A inh: Dyrk1A (rat) kinase inhibition; Q63470; ADP-Glo luminescence, NFATc1 peptide; inhibition, % at 12.5 µM; 0.43% of 310,000 active;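 further: plate controls were vehicle with enzyme for no effect and no enzyme for full effect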
* hit, by the source's call; nt = no result given; ! = not active in a repeat. Compounds with a hit are over-represented: about 2.5% of the library has one in this group of screens. Unless noted, no stated cut-off is given here; in the data, active means inhibition above about 50%; inactive means the rest.

SMILES	SR-BI uptake up	dFosB activator	CDK5 p35 inh	NSD2 inh	SR-BI DiI inh	DYRK1A inh
O=C(COC(=O)c1cc(NS(=O)(=O)c2cccs2)ccc1O)Nc1cc(Cl)ccc1Cl	nt	51*	0	nt	nt	0
CC(=O)N(C)C1=C(N2CCOCC2)C(=O)c2ccccc2C1=O	32	0	3	98*	-32	10
CCN(CC)CCNC(=O)c1c(C)n(-c2ccccc2)c2cc(Br)c(OC)cc12	17	26*	0	nt	-17	7
O=C(Nc1cccc(C(F)(F)F)c1)c1ccc2nc(-c3ccco3)c(-c3ccco3)nc2c1	-82	-14	4	5	82*	-1
COc1ccc(-c2c(C#Cc3ccsc3)c3cc(-c4ccc5cc[nH]c5c4)ccc3n2C)cc1	-35	4	2	nt	37	5
COc1cccc(OC)c1C(=O)Nc1ccc2c(c1)N(S(=O)(=O)c1cccs1)CCC2	-77	3	-4	-6	77*	-3
CC(C)C[C@H]1CN([C@@H](CC(C)C)CN2CCC[C@@H]2CN2C(=O)C(=O)NC[C@@H]2Cc2ccccc2)C(=O)C(=O)N1CC1CCCCC1	8	-19	0	nt	-8	nt
Cc1cc(C)c(OCCN2C(=O)NC(C)(C)C2=O)c(Cl)c1	3	-14	1	1	-3	-3
CC(=O)CCc1oc2c([N+](=O)[O-])cccc2c1-c1ccc(C)o1	-15	-12	1	6	15	-2
CCCCN1C(=O)/C(=C/C=C2\SCCN2C)SC1=S	-71	-3	2	5	71*	7
O=C1C=C(NCCc2cc(Br)c(O)c(Br)c2)C(=O)c2ncccc21	-21	-18	2	137*	21	13
Cc1cc(C(=O)OCC(=O)Nc2ccccc2C#N)c(C)o1	17	-3	0	0	-17	-2
Clc1ccc2nc(CNc3nc(N4CCOCC4)nc4c3ncn4-c3ccsc3)[nH]c2c1	nt	nt	nt	1	nt	nt
Nc1nc(Nc2ccc(Cl)cc2)nc(NCc2ccco2)c1[N+](=O)[O-]	-25	57*	1	-2	25	18
CC1CCCCC1NC(=O)C1CCN(C(=O)NC2CCCCC2)CC1 (centres undefined)	3	-3	1	0	-3	-2
O=C(N/N=C/c1cc([N+](=O)[O-])ccc1O)c1cccc(N2CCCC2=O)c1	-117	-4	-4	0	117*	nt
COc1cc(C(=O)Nc2cc(OC)c(OC)c(OC)c2)ccc1OCc1c(C)noc1C	-87	3	0	0	87*	-2
CCOc1ccc(-c2c(C(=O)N/N=C/c3cccs3)nnn2-c2nonc2N)cc1	-81	-1	-1	0	81*	-5
Nc1nc(Nc2cccc(Cl)c2)nc(NCCO)c1[N+](=O)[O-]	-30	4	58*	2	30	15
COCCCN1C(=O)C(CC(=O)NC(c2ccccc2)c2ccccc2)CC(C(=O)N2CCCCCC2)=C1C (centres undefined)	nt	nt	nt	8	nt	nt
C#CCOCCOCCOCCNc1nc(N2CCN(C(=O)[C@H](CCC(=O)O)n3cc([C@@H](N)[C@H](C)CC)nn3)CC2)nc(N2CCN(C(=O)[C@H](CCC(=O)O)n3cc([C@@H](N)CCSC)nn3)CC2)n1	13	-8	2	nt	-13	-1
CCOc1ccc(C(C)=O)cc1CSc1nnc(-c2ccoc2C)n1N	nt	-2	1	-1	71*	-3
Cc1ccc(S(=O)(=O)NC2=C(N3CCN(c4ccccc4F)CC3)C(=O)c3ccccc3C2=O)cc1	-68	-8	0	6	97*!	2
COCCN=c1scc(-c2ccco2)n1/N=C/c1ccc(O)c(O)c1O	-66	-15	5	87*	66	3
C#CCOCCOCCOCCNc1nc(N2CCOCC2)nc(N2CCN(C(=O)[C@H](CCC(=O)O)n3cc(C(N)CO)nn3)CC2)n1 (some centres undefined)	nt	nt	nt	5	nt	nt
COc1ccc(-c2nnn(CC(=O)NC(=O)NC3CCCCC3)n2)cc1OC	-9	-7	-6	-1	9	1
CCOC(=O)[C@H]1[C@H]2COc3ccc(Cl)cc3[C@@H]2N2C(=O)CN(Cc3ccc(C)cc3)C(=O)[C@@]12C	5	-2	1	nt	1	-1
